{"data": "Assay results gathered from unrelated publications", "target": "Serine/threonine-protein kinase STK11 (STK11, Homo sapiens, UniProt Q15831)", "One construct used (Q15831 1-433)": "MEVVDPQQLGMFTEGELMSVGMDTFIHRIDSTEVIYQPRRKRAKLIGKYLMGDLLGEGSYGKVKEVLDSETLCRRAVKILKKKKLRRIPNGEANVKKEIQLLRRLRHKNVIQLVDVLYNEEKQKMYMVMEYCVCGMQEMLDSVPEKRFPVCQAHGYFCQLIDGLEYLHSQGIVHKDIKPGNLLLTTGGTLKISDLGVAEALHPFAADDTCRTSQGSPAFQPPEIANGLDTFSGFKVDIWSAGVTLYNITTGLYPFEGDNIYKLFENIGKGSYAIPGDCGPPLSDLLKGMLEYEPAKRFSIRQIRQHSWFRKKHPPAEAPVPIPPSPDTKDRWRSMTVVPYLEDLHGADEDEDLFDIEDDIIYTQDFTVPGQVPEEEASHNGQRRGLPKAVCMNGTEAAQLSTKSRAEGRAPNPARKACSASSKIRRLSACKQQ", "note": "Compare with care: the assays were run in different laboratories."}
{"Compound": "COc1cc(/C=C/C(=O)CC(=O)/C=C/c2ccc(O)c(OC)c2)ccc1O", "assay": "enzyme activity, inhibitor", "setting": "1 µM", "endpoint": "activity vs control", "result": "95%"}
{"Compound": "O=C1NC(=O)c2cc(Nc3ccc(F)cc3)c(Nc3ccc(F)cc3)cc21", "assay": "cell-free assay", "setting": "0.5 µM", "endpoint": "remaining signal", "result": "98.2%"}
{"Compound": "Cc1ccc(C(=O)Nc2ccc(CN3CCN(C)CC3)c(C(F)(F)F)c2)cc1C#Cc1cnc2cccnn12", "assay": "enzyme activity, inhibitor", "setting": "23.5 nM", "endpoint": "remaining activity", "result": "96%"}
{"Compound": "Cc1ccc(-n2nc(C(C)(C)C)cc2NC(=O)Nc2ccc(OCCN3CCOCC3)c3ccccc23)cc1", "assay": "enzyme activity, inhibitor", "setting": "10 µM", "endpoint": "inhibition", "result": "10%"}
{"Compound": "Cc1ccc(C(=O)NCc2ccsc2)cc1C#Cc1cn(C(C)C)c2ncnc(N)c12", "assay": "enzyme activity, inhibitor", "setting": "1 µM", "endpoint": "activity vs control", "result": "94%"}
{"Compound": "CNCc1ccccc1-c1csc([C@H](C)Nc2nc(C)nc3cc(OC)c(OC)cc23)c1", "assay": "cell-free assay, competition with immobilised ligand", "setting": "1 µM", "endpoint": "remaining binding", "result": "100%"}
{"Compound": "CN(c1nccc(-c2cnn3ncccc23)n1)C1CC1", "assay": "cell-free assay", "setting": "1 µM", "endpoint": "remaining signal", "result": "100%"}
{"Compound": "FC(F)c1nc2ccccc2n1-c1nc(N2CCOCC2)nc(N2CCOCC2)n1", "assay": "enzyme activity, inhibitor", "setting": "10 µM", "endpoint": "remaining activity", "result": "103%"}
{"Compound": "CCN(CC)CCNC(=O)c1c(C)[nH]c(/C=C2\\C(=O)Nc3ccc(F)cc32)c1C", "assay": "enzyme activity, inhibitor", "setting": "0.3 µM", "endpoint": "inhibition", "result": "-11%"}
{"Compound": "COc1cc(Nc2cnc(C#N)c(O[C@H](C)CN(C)C)n2)ncc1-c1cnn(C)c1", "assay": "enzyme activity, inhibitor, radiometric", "setting": "1 µM", "endpoint": "remaining activity", "result": "96%"}
{"Compound": "FC(F)(F)c1ccc2c(c1)nc(-c1cccnc1)n2C1CC1", "assay": "cell-free assay, competition with immobilised ligand", "setting": "1 µM", "endpoint": "remaining binding", "result": "100%"}
{"Compound": "CCN(CC)c1ccc(C2=NNC(=O)CC2C)cc1[N+](=O)[O-] (stereo not shown)", "assay": "enzyme activity, inhibitor", "setting": "10 µM", "endpoint": "remaining activity", "result": "91%"}
{"Compound": "CCCS(=O)(=O)Nc1ccc(F)c(C(=O)c2c[nH]c3ncc(-c4ccc(Cl)cc4)cc23)c1F", "assay": "enzyme activity, inhibitor", "setting": "1 µM", "endpoint": "inhibition", "result": "< 10%"}
{"Compound": "N#CC1(c2ccccn2)CCN(Cc2cc(C(=O)N3CCCC3)c(=O)n3ccccc23)CC1", "assay": "cell-free assay, competition with immobilised ligand", "setting": "1 µM", "endpoint": "remaining binding", "result": "77%"}
{"Compound": "Cc1ccc(Nc2nccc(N(C)c3ccc4c(C)n(C)nc4c3)n2)cc1S(N)(=O)=O", "assay": "enzyme activity, inhibitor", "setting": "0.3 µM", "endpoint": "inhibition", "result": "-6%"}
{"Compound": "CCCCN(CCCC)C(=O)CN1C[C@@H](c2cc(OC)c3c(c2)OCO3)[C@H](C(=O)O)[C@H]1CC(C)(C)CCC", "assay": "cell-free assay, competition with immobilised ligand", "setting": "1 µM", "endpoint": "remaining binding", "result": "82.2%"}
{"Compound": "FC(F)(F)Oc1cccc(-c2cnc3ccc(-c4ccncc4)nn23)c1", "assay": "enzyme activity, inhibitor, radiometric", "setting": "1 µM", "endpoint": "activity vs control", "result": "89%"}
{"Compound": "CCC(=O)N[C@H]1CC[C@@H](C(=O)N(C)c2ccc(-c3nc4ccccc4o3)cc2)C1", "assay": "cell-free assay, competition with immobilised ligand", "setting": "1 µM", "endpoint": "remaining binding", "result": "100%"}
{"Compound": "COc1cc(Cl)c(C(=O)N[C@@H](CN[C@H]2CC[C@@H](N)CC2)Cc2ccc(C#N)cc2)cc1-c1ccc(CN[C@H](C)c2ccc(C)cc2)o1", "assay": "enzyme activity, inhibitor", "setting": "1 µM", "endpoint": "remaining activity", "result": "101%"}
{"Compound": "Cc1c[nH]c2nccc(Oc3c(F)cc(Nc4cc(Cl)nc(N)n4)cc3F)c12", "assay": "cell-free assay, competition with immobilised ligand", "setting": "0.1 µM", "endpoint": "remaining binding", "result": "100%"}
{"Compound": "Cc1ccc(NC(=O)c2ccc(CN3CCN(C)CC3)cc2)cc1Nc1nc(-c2cccnc2)cs1", "assay": "cell-free assay", "setting": "0.5 µM", "endpoint": "remaining signal", "result": "102%"}
{"Compound": "CCS(=O)(=O)c1cc2cc(C[C@](O)(CC(C)(C)c3ccc(F)cc3C(N)=O)C(F)(F)F)[nH]c2cn1", "assay": "cell-free assay, competition with immobilised ligand", "setting": "1 µM", "endpoint": "remaining binding", "result": "100%"}
{"Compound": "Cc1ccc(NC(=O)c2ccc(C)c(C(F)(F)F)c2)cc1C#Cc1nn(C2CCC(O)CC2)c2ncnc(N)c12 (stereo not shown)", "assay": "cell-free assay", "setting": "10 µM", "endpoint": "remaining signal", "result": "94%"}
{"Compound": "CC(=O)N1CCC(c2ccc(C(=O)NC3=NCCN3)cc2C(F)(F)F)CC1", "assay": "cell-free assay, competition with immobilised ligand", "setting": "1 µM", "endpoint": "remaining binding", "result": "71%"}
{"Compound": "O=C(Nc1cnn(-c2csc(C(=O)NC3COC3)c2)c1)Nc1ccccc1Cl", "assay": "enzyme activity, inhibitor", "setting": "5 µM", "endpoint": "remaining activity", "result": "118%"}
